Measurements pooled from the literature.
Compare with care: the assays were run in different laboratories.
Cell line: MDA-MB-231

SMILES	test	conditions	IC50
Oc1cccc(-c2ccc3ncnc(Nc4cccc(C(F)(F)F)c4)c3c2)c1	cell growth or viability, MTT	24 h	14 µM
COC1=C2C[C@@H](C)C[C@H](OC)[C@H](O)[C@@H](C)/C=C(\C)[C@H](OC(N)=O)[C@@H](OC)/C=C\C=C(/C)C(=O)NC(=CC1=O)C2=O	cell growth or viability, MTT		0.065 µM
CSc1ccc(-c2nc3ccc(C)cc3n2Cc2ccccc2)cc1	cell growth or viability, MTT		21.9 µM
CC(=O)O[C@H]1C(=O)[C@@]2(C)[C@H]([C@H](OC(=O)c3ccccc3)[C@]3(O)C[C@H](OC(=O)[C@H](O)[C@@H](NC(=O)c4ccccc4)c4ccccc4)C(C)=C1C3(C)C)[C@]1(OC(C)=O)CO[C@@H]1C[C@@H]2O	cell growth or viability	72 h	0.0051 µM
COc1nc(SC)nc(OC)c1C(=O)/C=C/[c-]1cccc1.[Fe+2].c1cc[cH-]c1	cell growth or viability, MTT	72 h	9.3 µM
Cc1cc(NS(=O)(=O)c2ccc(NC(=O)COc3ccc(C(C)(C)c4ccccc4)cc3)cc2)nc(C)n1	cell growth or viability, MTT	48 h	39 µM
COc1c(C)c(OS(=O)(=O)c2ccc3ccccc3c2)c(C)c(OS(=O)(=O)c2ccc3ccccc3c2)c1C(=O)/C=C/c1ccccc1	cell growth or viability, SRB	72 h	> 50 µM
Cc1ccc2nc(-c3ccc([N+](=O)[O-])cc3)n(Cc3ccccc3)c2c1	cell growth or viability, MTT		8.11 µM
CN(C)c1ccc2cc(C(=O)N[C@@H](CCCNC(=N)CCl)C(=O)NCc3ccccc3)ccc2c1	cell growth or viability	48 h	7 µM
Oc1ccc(-c2ccc3ncnc(Nc4cccc(C(F)(F)F)c4)c3c2)cc1	cell growth or viability, MTT	24 h	3.96 µM
C[C@@H]1C[C@@H](c2ccc(Br)cc2)c2c(cc3ccccn23)C(=O)O1 (racemic)	cell growth or viability, resazurin	72 h	22 µM
[Na+].[Na+].[Na+].[O]=[V]([O-])([O-])[O-]	cell migration, inhibitor		5.6 µM
Oc1ccc(Br)cc1-c1nc2ccccc2[nH]1	cell growth or viability, MTT	48 h	12.8 µM
C[C@@H]1C[C@@H](c2cccc(F)c2)c2c(cc3ccccn23)C(=O)O1 (racemic)	cell growth or viability, resazurin	72 h	52.9 µM
O=C1C[C@@H](c2ccc(O)cc2)Oc2cc(O)cc(O)c21	cell growth or viability, MTT	48 h	2.98 µM
COc1ccc(-c2nc3ccccc3[nH]2)cc1OC	cell growth or viability, MTT	48 h	50.1 µM
CC(C)=CCc1c(O)c(CC=C(C)C)c2oc3c(O)ccc(O)c3c(=O)c2c1O	cell growth or viability	48 h	17.1 µM
CN(C)c1ccc(-c2nc3ccccc3[nH]2)cc1	cell growth or viability, MTT	48 h	29.1 µM
COc1cc(Nc2nccc(-c3cnn4nc(OC)ccc34)n2)cc(C(F)(F)F)c1	cell growth or viability, ATP luminescence		1.8 µM
COc1cccc2c1C(=O)c1c(O)c3c(c(O)c1C2=O)C[C@@](O)(C(=O)CO)C[C@@H]3O[C@H]1C[C@H](N)[C@H](O)[C@H](C)O1	cell growth or viability, resazurin	72 h	0.383 µM
COc1ccnc(Nc2ccc3ncnc(Nc4cccc(C(F)(F)F)c4)c3c2)c1	cell growth or viability, MTT	24 h	6.62 µM
CC(=O)Nc1nc(C)c(-c2csc(Nc3ccccc3)n2)s1	cell growth or viability, MTT	72 h	15.7 µM
CC(=O)O[C@@]12CO[C@@H]1C[C@H](O)[C@@]1(C)C(=O)[C@H](O)C3=C(C)[C@@H](OC(=O)[C@H](O)[C@@H](NC(=O)OC(C)(C)C)c4ccccc4)C[C@@](O)([C@@H](OC(=O)c4ccccc4)[C@H]21)C3(C)C	cell growth or viability, resazurin	72 h	0.02 µM
COc1cccc2c1C(=O)c1c(O)c3c(c(O)c1C2=O)C[C@@](O)(C(=O)CO)C[C@@H]3O[C@H]1C[C@H](N)[C@H](O)[C@H](C)O1	cell growth or viability, MTT	72 h	1.48 µM

SMILES	test	conditions	IC50
FC(F)(F)c1cccc(Nc2ncnc3ccc(-c4ccc(Cl)cc4)cc23)c1	cell growth or viability, MTT	24 h	11.4 µM
CC(=O)CC(=O)[c-]1cccc1.[Fe+2].c1cc[cH-]c1	cell growth or viability, MTT	96 h	47 µM
C[C@@H]1C[C@@H](c2ccc3c(c2)OCO3)c2c(cc3ccccn23)C(=O)O1 (racemic)	cell growth or viability, resazurin	72 h	29.4 µM
CC(=O)O[C@H]1C(=O)[C@@]2(C)[C@H]([C@H](OC(=O)c3ccccc3)[C@]3(O)C[C@H](OC(=O)[C@H](O)[C@@H](NC(=O)c4ccccc4)c4ccccc4)C(C)=C1C3(C)C)[C@]1(OC(C)=O)CO[C@@H]1C[C@@H]2O	cell growth or viability, ATP luminescence	72 h	0.006 µM
Clc1ccccc1-c1nc2ccccc2[nH]1	cell growth or viability, MTT	48 h	50.3 µM
O=C(Nc1nnc(-c2cc3ccccc3[nH]2)s1)c1cc2c([nH]c3ccccc32)c(-c2ccc(Cl)cc2)n1	cell growth or viability, MTT	72 h	4.45 µM
Cc1nc(Nc2ncc(C(=O)Nc3c(C)cccc3Cl)s2)cc(N2CCN(CCO)CC2)n1	cell growth or viability, MTT	48 h	19.4 µM
CC(C)C(=O)Nc1ccc([N+](=O)[O-])c(C(F)(F)F)c1	cell growth or viability, CCK-8	48 h	> 50 µM
COc1cccc2c1C(=O)c1c(O)c3c(c(O)c1C2=O)C[C@@](O)(C(=O)CO)C[C@@H]3O[C@H]1C[C@H](N)[C@H](O)[C@H](C)O1	cell growth or viability, SRB		0.45 µM
O=C(CSc1nc2ccc(N=Cc3ccc(Sc4nnnn4-c4ccccc4)o3)cc2s1)N1CCOCC1	cell growth or viability, MTT	48 h	21 µM
Cc1ccc2nc(-c3c(F)cccc3Cl)[nH]c2c1	cell growth or viability, MTT	48 h	34.4 µM
COc1cc([C@H]2C[C@@H](C)OC(=O)c3cc4ccccn4c32)cc(OC)c1OC (racemic)	cell growth or viability, resazurin	72 h	> 100 µM
COc1ccc(Br)cc1/C=C/C(=O)c1ccc(NC(C)=O)cc1	cell growth or viability, MTT	72 h	9.5 µM
COc1cc(-c2nc(C(=O)Nc3nnc(-c4cc5ccccc5n4C)s3)cc3c2[nH]c2ccccc23)cc(OC)c1OC	cell growth or viability, MTT	72 h	7.23 µM
C[C@@H]1C[C@H](c2cccc(Cl)c2)c2c(cc3ccccn23)C(=O)O1 (racemic)	cell growth or viability, resazurin	72 h	36 µM
CCCCCCCCCCCC(=O)Oc1c(C)c(O)c(C(=O)/C=C/c2ccccc2)c(OC)c1C	cell growth or viability, SRB	72 h	> 50 µM
O=C(CCl)Nc1ccc2c(Nc3cccc(C(F)(F)F)c3)ncnc2c1	cell growth or viability, MTT	24 h	6.88 µM
CC(=O)O[C@H]1C(=O)[C@@]2(C)[C@H]([C@H](OC(=O)c3ccccc3)[C@]3(O)C[C@H](OC(=O)[C@H](O)[C@@H](NC(=O)c4ccccc4)c4ccccc4)C(C)=C1C3(C)C)[C@]1(OC(C)=O)CO[C@@H]1C[C@@H]2O	cell growth or viability, MTT	48 h	1.38 µM
COc1ccc(/C=C/C(=O)c2cc(Br)ccc(=O)c2O)cc1	cell growth or viability, MTT	72 h	26.1 µM
FC(F)(F)c1cccc(Nc2ncnc3ccc(-c4ccc(CN5CCOCC5)cc4)cc23)c1	cell growth or viability, MTT	24 h	8.56 µM
COc1cccc2c1C(=O)c1c(O)c3c(c(O)c1C2=O)C[C@@](O)(C(=O)CO)C[C@@H]3O[C@H]1C[C@H](N)[C@H](O)[C@H](C)O1	cell growth or viability, MTT		4.27 µM
Oc1ccccc1-c1ccc2ncnc(Nc3cccc(C(F)(F)F)c3)c2c1	cell growth or viability, MTT	24 h	8.58 µM
CCc1ccc(N2NC(=O)/C(=C/c3ccc(-c4ccc(S(=O)(=O)Nc5nccs5)cc4)o3)C2=O)cc1	cell growth or viability, MTT	48 h	65.2 µM
O=C(Nc1nnc(-c2cc3ccccc3[nH]2)s1)c1cc2c([nH]c3ccccc32)c(-c2ccc(F)cc2)n1	cell growth or viability, MTT	72 h	6.79 µM
